According to ChEMBL document CHEMBL5058577, “EUbOPEN Chemogenomics Library 2 (Multiplex)” (2022):

Tested on: HEK-293T
Assay: Multiplex assay against HEK293T
Assay type: toxicity, cell-based
Settings: human
Procedure, shortened: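 Cells were classed with CellPathfinder machine-learning gating, first as Hoechst high-intensity objects or normal cells, then (normal cells) as healthy, pyknosed or fragmented nuclei, and finally (pyknosed cells) as mitotic or apoptotic. Staining of live cells at seeding used Hoechst33342, BioTracker Green Microtubule Cytoskeleton Dye, MitoTracker Red and Annexin V Alexa Fluor 680, with imaging on a CQ1 microscope at 37°C and 5% CO2 after compound addition. Tubulin, mitochondrial-mass and membrane-permeability phenotypes are per cents of healthy-nucleus cells.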

[1] = 12 h, 1 µM, compound concentration 1 uM, replicate 1
[2] = 12 h, 1 µM, compound concentration 1 uM, replicate 2
[3] = 12 h, 10 µM, compound concentration 10 uM, replicate 1
[4] = 12 h, 10 µM, compound concentration 10 uM, replicate 2
[5] = 24 h, 1 µM, compound concentration 1 uM, replicate 1
[6] = 24 h, 1 µM, compound concentration 1 uM, replicate 2
[7] = 24 h, 10 µM, compound concentration 10 uM, replicate 1
[8] = 24 h, 10 µM, compound concentration 10 uM, replicate 2
[9] = 48 h, 1 µM, compound concentration 1 uM, replicate 1
[10] = 48 h, 1 µM, compound concentration 1 uM, replicate 2
[11] = 48 h, 10 µM, compound concentration 10 uM, replicate 1
[12] = 48 h, 10 µM, compound concentration 10 uM, replicate 2

Which “Population Apoptotic (%)” value [1] does the source give for `COc1cc(Nc2ncc3c(n2)-c2ccc(Cl)cc2C(c2c(F)cccc2OC)=NC3)ccc1C(=O)O` [ALISERTIB] here?
The value was 38%.

What about the “Population Fragmented Nuclei (%)” value [1] of the same compound?
Its value is 3%.

What about the “Population Healthy Nuclei (%)” value [1] of the same compound?
The value was 88%.

What about the “Population Hoechst High Intensity Objects (%)” value [1] of the same compound?
The value was 5%.

And the “Population Membrane Permeable-Phenotype (%)” value [1]?
Its value is 0%.

What about the “Population Mitochondria Different-Phenotype (%)” value [1] of the same compound?
The value was 44%.

What about the “Population Mitotic Cells (%)” value [1] of the same compound?
Its value is 61%.

And the “Population Normal (%)” value [1]?
The value was 94%.

And the “Population Pyknosed Nuclei (%)” value [1]?
The value was 7%.

And the “Population Tubulin-Different-Phenotype (%)” value [1]?
Its value is 46%.

What about the “Population Apoptotic (%)” value [2] of the same compound?
The value was 61%.

And the “Population Fragmented Nuclei (%)” value [2]?
Its value is 7%.

And the “Population Healthy Nuclei (%)” value [2]?
Its value is 85%.

And the “Population Hoechst High Intensity Objects (%)” value [2]?
Its value is 7%.

What about the “Population Mitochondria Different-Phenotype (%)” value [2] of the same compound?
The value was 69%.

And the “Population Mitotic Cells (%)” value [2]?
The value was 38%.

And the “Population Normal (%)” value [2]?
Its value is 93%.

What about the “Population Tubulin-Different-Phenotype (%)” value [2] of the same compound?
The value was 49%.

What about the “Population Apoptotic (%)” value [3] of the same compound?
Its value is 61%.

What about the “Population Fragmented Nuclei (%)” value [3] of the same compound?
The value was 8%.

And the “Population Healthy Nuclei (%)” value [3]?
Its value is 74%.

And the “Population Hoechst High Intensity Objects (%)” value [3]?
The value was 9%.

What about the “Population Membrane Permeable-Phenotype (%)” value [3] of the same compound?
Its value is 0%.

What about the “Population Mitochondria Different-Phenotype (%)” value [3] of the same compound?
Its value is 80%.

And the “Population Mitotic Cells (%)” value [3]?
The value was 38%.

And the “Population Normal (%)” value [3]?
The value was 90%.

What about the “Population Pyknosed Nuclei (%)” value [3] of the same compound?
The value was 16%.

What about the “Population Tubulin-Different-Phenotype (%)” value [3] of the same compound?
The value was 68%.

And the “Population Apoptotic (%)” value [4]?
Its value is 88%.

And the “Population Fragmented Nuclei (%)” value [4]?
The value was 9%.

And the “Population Healthy Nuclei (%)” value [4]?
Its value is 72%.

What about the “Population Hoechst High Intensity Objects (%)” value [4] of the same compound?
The value was 15%.

What about the “Population Mitochondria Different-Phenotype (%)” value [4] of the same compound?
Its value is 82%.

What about the “Population Mitotic Cells (%)” value [4] of the same compound?
Its value is 11%.

And the “Population Normal (%)” value [4]?
The value was 84%.

And the “Population Pyknosed Nuclei (%)” value [4]?
The value was 17%.

What about the “Population Tubulin-Different-Phenotype (%)” value [4] of the same compound?
Its value is 54%.

And the “Population Apoptotic (%)” value [5]?
The value was 50%.

And the “Population Fragmented Nuclei (%)” value [5]?
Its value is 10%.

What about the “Population Healthy Nuclei (%)” value [5] of the same compound?
Its value is 82%.

And the “Population Hoechst High Intensity Objects (%)” value [5]?
The value was 3%.

What about the “Population Membrane Permeable-Phenotype (%)” value [5] of the same compound?
Its value is 0%.

What about the “Population Mitochondria Different-Phenotype (%)” value [5] of the same compound?
Its value is 25%.

What about the “Population Mitotic Cells (%)” value [5] of the same compound?
The value was 50%.

And the “Population Normal (%)” value [5]?
The value was 96%.

What about the “Population Pyknosed Nuclei (%)” value [5] of the same compound?
The value was 7%.

And the “Population Tubulin-Different-Phenotype (%)” value [5]?
Its value is 31%.

And the “Population Apoptotic (%)” value [6]?
Its value is 47%.

And the “Population Fragmented Nuclei (%)” value [6]?
The value was 9%.

What about the “Population Healthy Nuclei (%)” value [6] of the same compound?
The value was 81%.

What about the “Population Hoechst High Intensity Objects (%)” value [6] of the same compound?
The value was 9%.

And the “Population Mitochondria Different-Phenotype (%)” value [6]?
The value was 47%.

And the “Population Mitotic Cells (%)” value [6]?
The value was 52%.

What about the “Population Normal (%)” value [6] of the same compound?
Its value is 90%.

What about the “Population Pyknosed Nuclei (%)” value [6] of the same compound?
The value was 9%.

What about the “Population Tubulin-Different-Phenotype (%)” value [6] of the same compound?
Its value is 30%.

What about the “Population Apoptotic (%)” value [7] of the same compound?
Its value is 54%.

What about the “Population Fragmented Nuclei (%)” value [7] of the same compound?
The value was 8%.

And the “Population Healthy Nuclei (%)” value [7]?
The value was 74%.

And the “Population Hoechst High Intensity Objects (%)” value [7]?
Its value is 6%.

What about the “Population Membrane Permeable-Phenotype (%)” value [7] of the same compound?
The value was 0%.

What about the “Population Mitochondria Different-Phenotype (%)” value [7] of the same compound?
Its value is 75%.

And the “Population Mitotic Cells (%)” value [7]?
The value was 45%.

What about the “Population Normal (%)” value [7] of the same compound?
Its value is 93%.

And the “Population Pyknosed Nuclei (%)” value [7]?
The value was 16%.

And the “Population Tubulin-Different-Phenotype (%)” value [7]?
The value was 64%.

And the “Population Apoptotic (%)” value [8]?
The value was 56%.

What about the “Population Fragmented Nuclei (%)” value [8] of the same compound?
The value was 12%.

What about the “Population Healthy Nuclei (%)” value [8] of the same compound?
Its value is 55%.

And the “Population Hoechst High Intensity Objects (%)” value [8]?
Its value is 34%.

And the “Population Membrane Permeable-Phenotype (%)” value [8]?
Its value is 1%.

What about the “Population Mitochondria Different-Phenotype (%)” value [8] of the same compound?
The value was 86%.

What about the “Population Mitotic Cells (%)” value [8] of the same compound?
Its value is 43%.

And the “Population Normal (%)” value [8]?
Its value is 65%.

And the “Population Pyknosed Nuclei (%)” value [8]?
Its value is 31%.

And the “Population Tubulin-Different-Phenotype (%)” value [8]?
The value was 50%.

And the “Population Apoptotic (%)” value [9]?
The value was 31%.

And the “Population Fragmented Nuclei (%)” value [9]?
Its value is 14%.

And the “Population Healthy Nuclei (%)” value [9]?
Its value is 79%.

And the “Population Hoechst High Intensity Objects (%)” value [9]?
Its value is 3%.

And the “Population Membrane Permeable-Phenotype (%)” value [9]?
Its value is 0%.

What about the “Population Mitochondria Different-Phenotype (%)” value [9] of the same compound?
The value was 14%.

What about the “Population Mitotic Cells (%)” value [9] of the same compound?
Its value is 68%.

What about the “Population Normal (%)” value [9] of the same compound?
Its value is 96%.

What about the “Population Pyknosed Nuclei (%)” value [9] of the same compound?
Its value is 5%.

What about the “Population Tubulin-Different-Phenotype (%)” value [9] of the same compound?
Its value is 17%.

What about the “Population Apoptotic (%)” value [10] of the same compound?
Its value is 57%.

And the “Population Fragmented Nuclei (%)” value [10]?
The value was 16%.

And the “Population Healthy Nuclei (%)” value [10]?
Its value is 77%.

And the “Population Hoechst High Intensity Objects (%)” value [10]?
The value was 15%.

And the “Population Mitochondria Different-Phenotype (%)” value [10]?
The value was 27%.

What about the “Population Mitotic Cells (%)” value [10] of the same compound?
The value was 42%.

What about the “Population Normal (%)” value [10] of the same compound?
The value was 84%.

What about the “Population Tubulin-Different-Phenotype (%)” value [10] of the same compound?
The value was 24%.

And the “Population Apoptotic (%)” value [11]?
The value was 48%.

What about the “Population Fragmented Nuclei (%)” value [11] of the same compound?
Its value is 13%.

And the “Population Healthy Nuclei (%)” value [11]?
The value was 78%.

And the “Population Hoechst High Intensity Objects (%)” value [11]?
Its value is 5%.

What about the “Population Membrane Permeable-Phenotype (%)” value [11] of the same compound?
The value was 0%.

And the “Population Mitochondria Different-Phenotype (%)” value [11]?
The value was 57%.

And the “Population Mitotic Cells (%)” value [11]?
Its value is 52%.

What about the “Population Normal (%)” value [11] of the same compound?
The value was 94%.

And the “Population Pyknosed Nuclei (%)” value [11]?
The value was 7%.

And the “Population Tubulin-Different-Phenotype (%)” value [11]?
The value was 42%.

What about the “Population Apoptotic (%)” value [12] of the same compound?
The value was 82%.

What about the “Population Fragmented Nuclei (%)” value [12] of the same compound?
The value was 19%.

And the “Population Healthy Nuclei (%)” value [12]?
The value was 61%.

What about the “Population Hoechst High Intensity Objects (%)” value [12] of the same compound?
Its value is 32%.

What about the “Population Membrane Permeable-Phenotype (%)” value [12] of the same compound?
The value was 4%.

And the “Population Mitochondria Different-Phenotype (%)” value [12]?
Its value is 73%.

What about the “Population Mitotic Cells (%)” value [12] of the same compound?
The value was 17%.

And the “Population Normal (%)” value [12]?
Its value is 67%.

What about the “Population Pyknosed Nuclei (%)” value [12] of the same compound?
The value was 19%.

And the “Population Tubulin-Different-Phenotype (%)” value [12]?
The value was 38%.
